Converted amounts (≈) assume the structure as drawn.
Legend:
Liver = assay: Intrinsic clearance in rat liver microsome S9 fraction as % compound remaining after incubation; type: ADME, subcellular
[1] = biological target: T1, Intermediate conductance calcium-activated potassium channel protein 4 (Homo sapiens, UniProt O15554); assay: Inhibition of Gardos channel in human RBC assessed as inhibition of ionomycin-stimulated [86Rb] efflux
[2] = Solubility by shake-flask method; type: physicochemical
Method in brief: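 Modified shake-flask method: about 1 mg compound shaken overnight in 1 mL PBS, pH 6.8. Supernatant analysed by LC/MS/MS; 2 measurements.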

[3] = biological target: T1, Intermediate conductance calcium-activated potassium channel protein 4; assay: Inhibition of Gardos channel in human RBC assessed as […] at 10 uM
[4] = Tmax in Sprague-Dawley rat at 1 mg/kg, iv or 10 mg/kg, po; type: ADME, organism-based; details: in vivo
Method in brief: (§1)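 Male Sprague-Dawley rats (251–299 g), n = 3 per time point. Dosed 1 mg/Kg IV by tail vein in PEG-400/cremophor-EL, or 10 mg/Kg by oral gavage in 0.5% aqueous methylcellulose. Plasma sampled 0.08–24 h (IV) or 0.5–24 h (PO) and quantified by LC-MS, LLOQ 1 ng/mL. Noncompartmental analysis; Cmax and Tmax read from the data; AUC by linear-log trapezoidal rule.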

CYP3A4 = CYP3A4 (Homo sapiens, UniProt P08684); assay: Inhibition of CYP3A4 at 10 uM; type: ADME
Mus musculus [5] = assay: Effect on hematocrit levels in SAD1 mouse model at 20 mg/kg, po bid after 7 days; type: functional
Method in brief: (§2)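 Transgenic SAD-1 mice of both sexes, 3–6 months, 25–30 g, given vehicle or compound by oral gavage twice daily. Blood parameters taken at baseline and at days 7 and 14 (20 mg/kg arm) or days 11 and 21 (10 mg/kg arm). Hematocrit measured by micro-Hct centrifugation; cells washed three times in PBS (330 mOsm) at 25 °C.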

Mus musculus [6] = assay: Effect on hematocrit levels in SAD1 mouse model at 20 mg/kg, po bid after 14 days; type: functional; method in brief: as §2
Mus musculus [7] = assay: Effect on mean corpuscular hemoglobin concentration in SAD1 mouse model at 20 mg/kg, po bid after 14 days; type: functional; method in brief: as §2
Mus musculus [8] = assay: Effect on gardos channel activity in SAD1 mouse model assessed by measuring [86Rb]/L of cells at 20 mg/kg, po bid after 7 days; type: functional
Mus musculus [9] = assay: Effect on mean corpuscular hemoglobin concentration in SAD1 mouse model at 20 mg/kg, po bid after 7 days; type: functional; method in brief: as §2
[10] = Cmax in Sprague-Dawley rat at 1 mg/kg, iv or 10 mg/kg, po; type: ADME, organism-based; details: in vivo; method in brief: as §1
Mus musculus [11] = assay: Effect on gardos channel activity in SAD1 mouse model assessed by measuring [86Rb]/L of cells at 20 mg/kg, po bid after 14 days; type: functional
[12] = Half life in Sprague-Dawley rat at 1 mg/kg, iv or 10 mg/kg, po; type: ADME, organism-based; details: in vivo; method in brief: as §1
Mus musculus [13] = assay: Effect on gardos channel activity in SAD1 mouse model at 10 mg/kg, po bid after 11 days; type: functional
Mus musculus [14] = assay: Effect on mean corpuscular hemoglobin concentration in SAD1 mouse model at 10 mg/kg, po bid after 21 days; type: functional; method in brief: as §2
Mus musculus [15] = assay: Effect on hematocrit levels in SAD1 mouse model at 10 mg/kg, po bid after 11 days; type: functional; method in brief: as §2
Mus musculus [16] = assay: Effect on hematocrit levels in SAD1 mouse model at 10 mg/kg, po bid after 21 days; type: functional; method in brief: as §2
Mus musculus [17] = assay: Effect on mean corpuscular hemoglobin concentration in SAD1 mouse model at 10 mg/kg, po bid after 11 days; type: functional; method in brief: as §2
Mus musculus [18] = assay: Effect on gardos channel activity in SAD1 mouse model at 10 mg/kg, po bid after 21 days; type: functional
[19] = Bioavailability in Sprague-Dawley rat at 1 mg/kg, iv or 10 mg/kg, po; type: ADME, organism-based; details: in vivo; method in brief: as §1
hERG (KCNH2) = hERG (KCNH2) (Homo sapiens, UniProt Q12809); assay: Inhibition of human ERG at 10 uM
Sequence of hERG (KCNH2) (Q12809 whole entry): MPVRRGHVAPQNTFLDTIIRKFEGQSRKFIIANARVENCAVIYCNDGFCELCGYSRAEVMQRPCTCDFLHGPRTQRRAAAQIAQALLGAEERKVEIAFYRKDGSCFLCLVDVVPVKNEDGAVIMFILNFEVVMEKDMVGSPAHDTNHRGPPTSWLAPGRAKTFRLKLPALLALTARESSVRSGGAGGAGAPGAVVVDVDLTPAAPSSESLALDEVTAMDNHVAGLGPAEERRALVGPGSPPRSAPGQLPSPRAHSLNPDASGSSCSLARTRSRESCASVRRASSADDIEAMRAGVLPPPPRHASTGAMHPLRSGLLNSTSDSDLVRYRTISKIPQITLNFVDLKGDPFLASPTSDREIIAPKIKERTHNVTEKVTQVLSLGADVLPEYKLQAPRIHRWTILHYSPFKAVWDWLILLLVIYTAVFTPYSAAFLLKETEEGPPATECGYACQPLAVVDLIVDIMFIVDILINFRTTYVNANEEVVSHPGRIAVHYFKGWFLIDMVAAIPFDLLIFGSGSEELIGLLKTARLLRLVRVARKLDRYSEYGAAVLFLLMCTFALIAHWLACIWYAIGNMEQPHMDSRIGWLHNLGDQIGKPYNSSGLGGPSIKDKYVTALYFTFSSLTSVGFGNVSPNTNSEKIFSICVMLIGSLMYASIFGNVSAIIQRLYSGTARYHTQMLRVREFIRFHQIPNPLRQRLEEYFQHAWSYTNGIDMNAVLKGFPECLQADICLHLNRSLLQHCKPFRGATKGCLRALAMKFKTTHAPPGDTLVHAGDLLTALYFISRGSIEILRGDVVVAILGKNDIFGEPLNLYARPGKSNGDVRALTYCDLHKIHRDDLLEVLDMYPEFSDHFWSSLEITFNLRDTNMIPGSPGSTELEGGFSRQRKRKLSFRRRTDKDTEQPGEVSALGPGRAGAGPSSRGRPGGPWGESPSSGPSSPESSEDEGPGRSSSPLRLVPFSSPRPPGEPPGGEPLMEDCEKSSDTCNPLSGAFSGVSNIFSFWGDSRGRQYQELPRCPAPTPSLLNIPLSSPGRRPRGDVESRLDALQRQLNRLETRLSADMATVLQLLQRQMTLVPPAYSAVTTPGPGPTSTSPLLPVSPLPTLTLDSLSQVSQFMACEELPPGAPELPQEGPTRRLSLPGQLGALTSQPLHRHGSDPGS

T1 sequence (O15554 whole entry): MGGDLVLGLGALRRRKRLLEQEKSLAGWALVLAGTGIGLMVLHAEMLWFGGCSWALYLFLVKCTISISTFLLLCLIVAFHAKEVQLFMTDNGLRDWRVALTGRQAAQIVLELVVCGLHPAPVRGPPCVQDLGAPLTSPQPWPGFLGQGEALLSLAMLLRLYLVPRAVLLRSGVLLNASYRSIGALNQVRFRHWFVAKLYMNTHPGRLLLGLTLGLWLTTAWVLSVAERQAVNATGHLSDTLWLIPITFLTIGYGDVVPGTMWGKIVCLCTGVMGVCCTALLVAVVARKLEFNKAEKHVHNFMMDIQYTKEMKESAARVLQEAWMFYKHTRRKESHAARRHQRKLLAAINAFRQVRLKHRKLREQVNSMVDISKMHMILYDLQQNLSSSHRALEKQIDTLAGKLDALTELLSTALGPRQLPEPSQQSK
Sequence of CYP3A4 (P08684 whole entry): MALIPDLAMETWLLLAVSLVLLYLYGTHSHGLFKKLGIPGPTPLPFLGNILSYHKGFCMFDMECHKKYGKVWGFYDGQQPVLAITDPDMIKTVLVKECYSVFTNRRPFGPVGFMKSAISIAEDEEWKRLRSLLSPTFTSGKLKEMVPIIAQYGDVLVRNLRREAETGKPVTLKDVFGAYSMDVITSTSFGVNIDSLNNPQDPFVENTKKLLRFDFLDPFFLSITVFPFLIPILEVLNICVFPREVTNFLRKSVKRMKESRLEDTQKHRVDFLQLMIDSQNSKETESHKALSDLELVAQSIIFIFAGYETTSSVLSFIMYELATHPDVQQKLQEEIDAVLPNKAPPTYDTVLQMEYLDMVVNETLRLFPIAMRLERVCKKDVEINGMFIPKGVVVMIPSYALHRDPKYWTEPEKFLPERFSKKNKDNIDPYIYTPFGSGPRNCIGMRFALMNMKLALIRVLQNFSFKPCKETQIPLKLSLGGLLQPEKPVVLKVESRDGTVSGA

| Compound remaining (Liver) [%] | IC50 [1] [µM] | solubility thermodynamic [2] [µM] | SMILES | further results |
| --- | --- | --- | --- | --- |
| 43 | – | 1.2 (≈ 0.388 µg/mL) | NC(=O)C(c1ccccc1)(c1cccc(F)c1)c1cccc(F)c1 | – |
| 48 | 0.03 | > 31 | NC(=O)C(c1ccccc1)(c1ccccc1F)c1ccccc1F | – |
| 58 | 0.04 | 2.9 (≈ 0.886 µg/mL) | NC(=O)C(c1ccccc1)(c1ccccc1)c1ccc(F)cc1 | – |
| 61 | – | 10.6 (≈ 3.24 µg/mL) | NC(=O)C(c1ccccc1)(c1ccccc1)c1ccccc1F | – |
| – | 4.3 | – | c1ccc(C(C2=NCCO2)(c2ccccc2)c2ccccc2)cc1 | – |
| – | 1.75 | – | CCNC(=O)C(c1ccccc1)(c1ccccc1)c1ccccc1 | – |
| 46 | 0.015 | 6.8 (≈ 2.32 µg/mL) | NC(=O)C(c1ccc(F)cc1)(c1ccccc1F)c1ccccc1F | – |

More lines, now with the values behind:

| SMILES | Compound remaining (Liver) [%] | IC50 [1] [µM] | solubility thermodynamic [2] [µM] | further results |
| --- | --- | --- | --- | --- |
| NC(=O)C(c1ccc(F)cc1)(c1ccc(F)cc1)c1ccccc1F | 62 | 0.01 | 8.3 (≈ 2.83 µg/mL) | – |
| COC(=O)C(c1ccccc1)(c1ccccc1)c1ccccc1 | – | 0.33 | – | – |
| NC(=O)C(c1ccc(F)cc1)(c1ccc(F)cc1)c1cccc(F)c1 | 19 | 0.017 | 4.1 (≈ 1.4 µg/mL) | – |
| O=C1Nc2ccccc2C1(c1ccccc1)c1ccccc1 | – | – | – | inhibition [3]: < 20% |
| O=C(O)C(c1ccccc1)(c1ccccc1)c1ccccc1 | – | > 10 | – | – |
| NC(=O)C(c1ccccc1)(c1ccc(F)cc1)c1ccccc1F (stereo unspecified) | 40 | 0.009 | 5.8 (≈ 1.88 µg/mL) | Tmax [4]: 2 h; inhibition at 10 µM (CYP3A4): < 20%; Activity (Mus musculus [5]): 44.5%; Activity (Mus musculus [6]): 47%; Activity (Mus musculus [7]): 27 g/dL; Activity (Mus musculus [8]): 4 mmol; Activity (Mus musculus [9]): 34 g/dL; Cmax [10]: 0.25 µg/mL; Activity (Mus musculus [11]): 2 mmol; half-life [12]: 2.5 h |
| NC(=O)C(c1ccc(F)cc1)(c1cccc(F)c1)c1cccc(F)c1 | – | 0.015 | – | – |
| NC(=O)C(c1ccccc1)(c1ccc(F)cc1)c1ccc(F)cc1 [SENICAPOC] | 51 | – | 3.8 (≈ 1.23 µg/mL) | Tmax [4]: 4 h; Activity (Mus musculus [13]): 3 mmol; inhibition at 10 µM (CYP3A4): < 20%; Activity (Mus musculus [14]): 30.3 g/dL; Activity (Mus musculus [15]): 50.9%; Cmax [10]: 0.4 µg/mL; Activity (Mus musculus [16]): 49.9%; Activity (Mus musculus [17]): 29.5 g/dL; Activity (Mus musculus [18]): 1.5 mmol; bioavailability [19]: 51%; half-life [12]: 1 h |
| CNC(=O)C(c1ccccc1)(c1ccccc1)c1ccccc1 | – | 0.55 | – | inhibition at 10 µM (CYP3A4): < 20%; inhibition at 10 µM (hERG (KCNH2)): < 20% |
| NC(=O)C(c1ccccc1)(c1ccccc1)c1ccc(F)c(F)c1 | 63 | 0.014 | 4.3 (≈ 1.39 µg/mL) | – |
| NC(=O)C(c1cccc(F)c1)(c1cccc(F)c1)c1cccc(F)c1 | 36 | 0.013 | 3.4 (≈ 1.16 µg/mL) | – |
| NC(=O)C(c1ccccc1)(c1ccccc1)c1ccc(F)cc1F | 44 | – | 1.8 (≈ 0.582 µg/mL) | – |
| NC(=O)C(c1ccc(F)cc1)(c1ccc(F)cc1)c1ccc(F)cc1 | 25 | 0.014 | 2.6 (≈ 0.887 µg/mL) | – |
| CN(C)C(=O)C(c1ccccc1)(c1ccccc1)c1ccccc1 | – | 3.15 | – | – |

Source: ChEMBL document CHEMBL1141563, “Novel inhibitors of the Gardos channel for the treatment of sickle cell disease” (J Med Chem, 2008)
